In the array DNA melting data of Ke et al. (doi:10.1101/2024.01.08.574731):

Legend:
[1] = folding enthalpy; higher = less favourable; fluorescence melt of hairpins on a sequencing array, two-state fit; settings: sodium 0.088 M
Procedure, shortened: (§1)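 To match UV melts, fitted temperatures were raised by 9.35 °C. These fits were bootstrapped two-state models that gave melting temperature and folding enthalpy, combined by inverse variance over four replicates. The input was normalised Cy3 fluorescence of library hairpins with annealed Cy3 and quencher oligos on a sequenced MiSeq flow cell, imaged in 50 mM Na-HEPES pH 8.0, 25 mM NaCl in 2.5 °C steps up to 60 °C.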

[2] = melting temperature; fluorescence melt of hairpins on a sequencing array, two-state fit, raised by 9.35 °C to match UV melts; settings: sodium 0.088 M
Procedure, shortened: as §1

| Sequence | folding enthalpy [1] [kcal/mol] | Tm [2] [°C] |
| --- | --- | --- |
| GGCCCACCGAAAGGTGCC (((..(((....)))))) | -9.96 | 34.2 |
| GGCCCACGAAAGTGAGCC (((.(((....))).))) | -40.6 | 60.8 |
| GGCCCACGAAAGTGCGCC (((.(((....))).))) | -42.5 | 55.8 |
| GGCCCCGAAAGGGAGCC ((((((....))).))) | -31.6 | 68.4 |
| GGCCCCGAAAGGGGAGCC ((((((....)))..))) | -12.8 | 59.1 |
| GGCCCCGAAAGGGTAGCC ((((((....)))..))) | -23.7 | 60.1 |
| GGCCCCGAAAGGGTTGCC ((((((....)))..))) | -16.3 | 55.3 |
| GGCCCCTCGAAAGAGGCC (((..(((....)))))) | -15.6 | 43.8 |
| GGCCCGACGAAAGTCGCC (((..(((....)))))) | -8.24 | 35.2 |
| GGCCCGGGAAACCGGGTC (.(((((....))))).) | -28.9 | 67.3 |
| GGCCCTCCGAAAGGAGCC (((..(((....)))))) | -10.6 | 38.4 |
| GGCCCTGGAAACAGAGCC (((.(((....))).))) | -41.2 | 48.7 |
| GGCCCTGGAAACAGGGTC (.(((((....))))).) | -36 | 58.9 |
| GGCCCTGGAAACGGGGCC (((((.(....).))))) | -31.4 | 67.5 |
| GGCCGACGAAAGTCTGCC (((.(((....))).))) | -51.3 | 56.2 |
| GGCCGAGGAAACCCGACC ((.((.(....).)).)) | -24.9 | 34 |
| GGCCGATCGAAAGATGCC (((..(((....)))))) | -25.1 | 38.9 |
| GGCCGCGAAAGCGCTGCC ((((((....)))..))) | -18.6 | 56.5 |
| GGCCGCGAAAGCGGAGCC ((((((....)))..))) | -13.4 | 53.9 |
| GGCCGCGAAAGCGTTGCC ((((((....)))..))) | -16.8 | 56 |
| GGCCGCGGAAACGCGACC ((.((((....)))).)) | -19.7 | 63.3 |
| GGCCGGACGAAAGTCGCC (((..(((....)))))) | -21.5 | 50 |
| GGCCGGGGAAACCCGGTC (.(((((....))))).) | -24.6 | 67.9 |

| Sequence | folding enthalpy [1] [kcal/mol] | Tm [2] [°C] |
| --- | --- | --- |
| GGCCGTCGAAAGACGCC (((.(((....)))))) | -17.2 | 62.8 |
| GGCCGTGGAAACATGGCC ((((.((....)).)))) | -44.6 | 61.8 |
| GGCCGTGGAAACGCGGTC (.(((.(....).))).) | -30.3 | 52.5 |
| GGCCGTGGAAACGTGGCC ((((..(....)..)))) | -39.9 | 55.5 |
| GGCCGTTCGAAAGAAGCC (((..(((....)))))) | -13.8 | 27.6 |
| GGCCTAGCGAAAGCTGCC (((..(((....)))))) | -20.4 | 47.1 |
| GGCCTCCGAAAGGACGCC (((.(((....))).))) | -37.2 | 53.6 |
| GGCCTCGAAAGAGAAGCC ((((((....)))..))) | -26 | 47.9 |
| GGCCTCGAAAGAGCGCC ((((((....))).))) | -21.8 | 56.7 |
| GGCCTCGAAAGAGCGGCC ((((((....)))..))) | -29.1 | 51.8 |
| GGCCTCGAAAGAGCTGCC ((((((....)))..))) | -24 | 45 |
| GGCCTCGAAAGAGGTGCC ((((((....)))..))) | -13.2 | 47.6 |
| GGCCTCGAAAGAGTGCC ((((((....))).))) | -37.7 | 58.2 |
| GGCCTCGGAAACGAGACC ((.((((....)))).)) | -31.3 | 52.2 |
| GGCCTGCGAAAGCAAGCC (((.(((....))).))) | -30.1 | 58.5 |
| GGCCTGGGAAACCAAGCC (((.(((....))).))) | -30.1 | 45.4 |
| GGCCTGTCGAAAGACGCC (((..(((....)))))) | -18.8 | 45.2 |
| GGCCTTCGAAAGAAAGCC (((.(((....))).))) | -31 | 45.7 |
| GGCCTTCGAAAGAATGCC (((.(((....))).))) | -33.1 | 48.3 |
| GGCCTTGAAAAAGGCC ((((((....)))))) | -39.9 | 68.4 |
| GGCCTTGGAAACAGGGCC ((((.((....)).)))) | -46 | 57.1 |
| GGCCTTGGAAACGAGGCC (((((.(....).))))) | -50.7 | 59.4 |
| GGCGAAACGAAAGTTGCC (((..(((....)))))) | -25.5 | 49.5 |

| Sequence | folding enthalpy [1] [kcal/mol] | Tm [2] [°C] |
| --- | --- | --- |
| GGCGACGAAAGTCCCGCC ((((((....)))..))) | -19.5 | 54.8 |
| GGCGACGAAAGTCTGGCC ((((((....)))..))) | -23.3 | 53.7 |
| GGCGACGAAAGTCTTGCC ((((((....)))..))) | -19.3 | 48.9 |
| GGCGACGGAAACGTCGTC (.(((((....))))).) | -26.5 | 67.9 |
| GGCGAGCGAAAGCTGGCC (((.(((....))).))) | -34.6 | 68 |
| GGCGATACGAAAGTAGCC (((..(((....)))))) | -23.3 | 49.5 |
| GGCGATCGAAAGATGCC (((.(((....)))))) | -37.8 | 55 |
| GGCGATGGAAACATCGTC (.(((((....))))).) | -45.8 | 56.5 |
| GGCGCAGCGAAAGCTGCC (((..(((....)))))) | -6.91 | 52.6 |
| GGCGCAGGAAACCGCACC ((.((.(....).)).)) | -27.5 | 39 |
| GGCGCCCCGAAAGGGGCC (((..(((....)))))) | -7.09 | 58.6 |
| GGCGCCGAAAGGCAAGCC ((((((....)))..))) | -21.7 | 63.8 |
| GGCGCCGAAAGGCCGGCC ((((((....)))..))) | -17.2 | 58.7 |
| GGCGCCGAAAGGCGGGCC ((((((....)))..))) | -9.79 | 60.4 |
| GGCGCGGGAAACCGCACC ((.((((....)))).)) | -22.4 | 61.7 |
| GGCGCTCGAAAGAGGCC (((.(((....)))))) | -40.1 | 57.5 |
| GGCGCTGGAAACGGTGCC (((.(.(....).).))) | -31.2 | 52.7 |
| GGCGGATCGAAAGATGCC (((..(((....)))))) | -22.7 | 46.1 |
| GGCGGCGAAAGCCAAGCC ((((((....)))..))) | -25.5 | 63.9 |
| GGCGGCGAAAGCCTGGCC ((((((....)))..))) | -19.9 | 61.8 |
| GGCGGCGGAAACACCGCC (((((.(....).))))) | -21.9 | 65.2 |
| GGCGGTCGAAAGACAGCC (((.(((....))).))) | -35 | 67.7 |
| GGCGGTGGAAACACCACC ((.((((....)))).)) | -27.5 | 53 |

| Sequence | folding enthalpy [1] [kcal/mol] | Tm [2] [°C] |
| --- | --- | --- |
| GGCGGTTCGAAAGAAGCC (((..(((....)))))) | -16.6 | 41 |
| GGCGTACGAAAGTAAGCC (((.(((....))).))) | -35.1 | 59.3 |
| GGCGTAGAAATACGCC ((((((....)))))) | -37.5 | 66.1 |
| GGCGTAGGAAACTGTGCC (((..((....))..))) | -27 | 39.4 |
| GGCGTCGAAAGACCGCC ((((((....))).))) | -34.5 | 60.5 |
| GGCGTCGAAAGACGGGCC ((((((....)))..))) | -12.7 | 52 |
| GGCGTCGGAAACGACACC ((.((((....)))).)) | -30.1 | 53.9 |
| GGCGTGGCGAAAGCCGCC (((..(((....)))))) | -16.4 | 66.7 |
| GGCGTGGGAAACCATGCC (((.(((....))).))) | -44.5 | 61.4 |
| GGCGTGGGAAACCGCGTC (.((.((....)).)).) | -27.4 | 52.2 |
| GGCGTGTCGAAAGACGCC (((..(((....)))))) | -23.6 | 58.7 |
| GGCGTTCGAAAGAAAGCC (((.(((....))).))) | -34.1 | 56.8 |
| GGCTAAGGAAACTTAGTC (.(((((....))))).) | -36.7 | 42.4 |
| GGCTACCGAAAGGTTGCC (((.(((....))).))) | -35.5 | 63 |
| GGCTACGAAAGTACCGCC ((((((....)))..))) | -23.1 | 48.4 |
| GGCTACGAAAGTACGGCC ((((((....)))..))) | -23.9 | 46.5 |
| GGCTACGAAAGTAGCGCC ((((((....)))..))) | -9.93 | 55.7 |
| GGCTACGCGAAAGCGGCC (((..(((....)))))) | -17.2 | 56.9 |
| GGCTACGGAAACATAGCC (((((.(....).))))) | -28.8 | 43.8 |
| GGCTACGGAAACGTAACC ((.((((....)))).)) | -26.2 | 42.1 |
| GGCTAGGCGAAAGCCGCC (((..(((....)))))) | -15 | 60.8 |
| GGCTAGGGAAACCTGGCC (((.(((....))).))) | -44.8 | 55.5 |
